≈ marks a conversion by molar mass, not a printed value. Calls of active or inactive are those of the source. No cut-off for these calls is given here.
Tests used:
[1] = tested on: Acinetobacter baumannii; assay: Antibacterial activity against Acinetobacter baumannii ATCC 19606; type: functional; conditions: ATCC 19606 = CIP 70.34 = JCM 6841
[2] = tested on: Escherichia coli; assay: Antibacterial activity against Escherichia coli BW25113; type: functional
[3] = tested on: Escherichia coli; assay: Antibacterial activity against TolC-deficient Escherichia coli JW55031; type: functional
[4] = tested on: Escherichia coli; assay: Antibacterial activity against Escherichia coli ATCC 25922; type: functional
[5] = tested on: Klebsiella pneumoniae; assay: Antibacterial activity against Klebsiella pneumoniae BAA-1706; type: functional
[6] = tested on: Pseudomonas aeruginosa; assay: Antibacterial activity against Pseudomonas aeruginosa ATCC 27853; type: functional
[7] = tested on: Pseudomonas aeruginosa; assay: Antibacterial activity against Pseudomonas aeruginosa ATCC 15442; type: functional
[8] = tested on: Acinetobacter baumannii; assay: Bactericidal activity against Acinetobacter baumannii ATCC 19606; type: functional; conditions: ATCC 19606 = CIP 70.34 = JCM 6841
[9] = tested on: Escherichia coli; assay: Bactericidal activity against Escherichia coli BW25113; type: functional
[10] = tested on: Escherichia coli; assay: Bactericidal activity against TolC-deficient Escherichia coli JW55031; type: functional
[11] = tested on: Escherichia coli; assay: Bactericidal activity against Escherichia coli ATCC 25922; type: functional
[12] = tested on: Klebsiella pneumoniae; assay: Bactericidal activity against Klebsiella pneumoniae BAA-1706; type: functional
[13] = tested on: Pseudomonas aeruginosa; assay: Bactericidal activity against Pseudomonas aeruginosa ATCC 27853; type: functional
[14] = tested on: Pseudomonas aeruginosa; assay: Bactericidal activity against Pseudomonas aeruginosa ATCC 15442; type: functional
[15] = tested on: Staphylococcus aureus; assay: Antibacterial activity against methicillin-resistant Staphylococcus aureus NRS384 USA300 after 18 to 20 hrs by broth microdilution assay; type: functional
Outline: (§1)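 Broth microdilution per CLSI. Strains grown aerobically overnight on tryptone soy agar at 37 °C, adjusted to 0.5 McFarland, then diluted in cation-adjusted Mueller-Hinton broth to about 5 × 10^5 CFU/mL. Compounds (10 mg/mL DMSO stocks) serially diluted. Incubated aerobically at 37 °C for 18-20 h. MIC is the lowest concentration with no visible growth.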

[16] = tested on: Staphylococcus aureus; assay: Antibiofilm activity against methicillin resistant Staphylococcus aureus NRS384 USA300 assessed as disruption of matured biofilm formation at 4 x MIC incubated for 24 hrs by crystal violet staining based spectrophotometric analysis; type: functional, organism-based
Outline: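 MRSA USA300 overnight culture diluted 1:100 in tryptic soy broth + 1% glucose. Biofilm formed for 24 h at 37 °C. Planktonic cells removed, then compounds added at 256 to 2 µg/mL in TSB for 24 h at 37 °C. Wells washed with PBS, stained with 0.1% crystal violet for 30 min, destained with ethanol, read at OD595. Percent eradication relative to DMSO; unpaired t test.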

[17] = tested on: Streptococcus pneumoniae; assay: Bactericidal activity against methicillin-resistant Streptococcus pneumoniae ATCC 700677 incubated for 18 to 20 hrs followed by replating on tryptic soy agar plate and further incubated for 18 to 24 hrs by CLSI-based broth microdilution assay; type: functional
Outline: (§2)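 MBC: after the broth microdilution MIC (CAMHB, ~5 × 10^5 CFU/mL, 37 °C, 18-20 h), 4 µL from wells without growth plated onto tryptic soy agar. Plates incubated 37 °C for 18-20 h. MBC is the lowest concentration giving 99.9% reduction in growth.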

[18] = tested on: Streptococcus pneumoniae; assay: Bactericidal activity against cephalosporin-resistant Streptococcus pneumoniae ATCC 51916 incubated for 18 to 20 hrs followed by replating on tryptic soy agar plate and further incubated for 18 to 24 hrs by CLSI-based broth microdilution assay; type: functional; outline: as §2
[19] = tested on: Enterococcus faecium; assay: Bactericidal activity against vancomycin-resistant Enterococcus faecium ATCC 700221 incubated for 18 to 20 hrs followed by replating on tryptic soy agar plate and further incubated for 18 to 24 hrs by CLSI-based broth microdilution assay; type: functional; outline: as §2
[20] = tested on: Enterococcus faecalis; assay: Bactericidal activity against vancomycin-resistant Enterococcus faecalis ATCC 51299 incubated for 18 to 20 hrs followed by replating on tryptic soy agar plate and further incubated for 18 to 24 hrs by CLSI-based broth microdilution assay; type: functional; outline: as §2
[21] = tested on: Streptococcus pneumoniae; assay: Antibacterial activity against methicillin-resistant Streptococcus pneumoniae ATCC 700677 after 18 to 20 hrs by CLSI-based broth microdilution assay; type: functional; outline: as §1
[22] = tested on: Listeria monocytogenes; assay: Antibacterial activity against Listeria monocytogenes ATCC 19111 after 18 to 20 hrs by CLSI-based broth microdilution assay; type: functional
[23] = tested on: Streptococcus pneumoniae; assay: Antibacterial activity against cephalosporin-resistant Streptococcus pneumoniae ATCC 51916 after 18 to 20 hrs by CLSI-based broth microdilution assay; type: functional; outline: as §1
[24] = tested on: Enterococcus faecium; assay: Antibacterial activity against vancomycin-resistant Enterococcus faecium ATCC 700221 after 18 to 20 hrs by CLSI-based broth microdilution assay; type: functional; outline: as §1
[25] = tested on: Enterococcus faecalis; assay: Antibacterial activity against vancomycin-resistant Enterococcus faecalis ATCC 51299 after 18 to 20 hrs by CLSI-based broth microdilution assay; type: functional; outline: as §1
[26] = tested on: Staphylococcus aureus; assay: Bactericidal activity against vancomycin-resistant Staphylococcus aureus 12 incubated for 18 to 20 hrs followed by replating on tryptic soy agar plate and further incubated for 18 to 24 hrs by CLSI-based broth microdilution assay; type: functional; outline: as §2
[27] = tested on: Staphylococcus aureus; assay: Bactericidal activity against vancomycin-resistant Staphylococcus aureus 10 incubated for 18 to 20 hrs followed by replating on tryptic soy agar plate and further incubated for 18 to 24 hrs by CLSI-based broth microdilution assay; type: functional; outline: as §2
[28] = tested on: Staphylococcus aureus; assay: Bactericidal activity against methicilline-resistant Staphylococcus aureus NRS386 USA700 incubated for 18 to 20 hrs followed by replating on tryptic soy agar plate and further incubated for 18 to 24 hrs by CLSI-based broth microdilution assay; type: functional; outline: as §2
[29] = tested on: Staphylococcus aureus; assay: Bactericidal activity against methicilline-resistant Staphylococcus aureus NRS385 USA500 incubated for 18 to 20 hrs followed by replating on tryptic soy agar plate and further incubated for 18 to 24 hrs by CLSI-based broth microdilution assay; type: functional; outline: as §2
[30] = tested on: Staphylococcus aureus; assay: Bactericidal activity against methicilline-resistant Staphylococcus aureus NRS384 USA300 incubated for 18 to 20 hrs followed by replating on tryptic soy agar plate and further incubated for 18 to 24 hrs by CLSI-based broth microdilution assay; type: functional; outline: as §2
[31] = tested on: Staphylococcus aureus; assay: Bactericidal activity against methicilline-resistant Staphylococcus aureus NRS123 USA400 incubated for 18 to 20 hrs followed by replating on tryptic soy agar plate and further incubated for 18 to 24 hrs by CLSI-based broth microdilution assay; type: functional; outline: as §2
[32] = tested on: Staphylococcus aureus; assay: Bactericidal activity against methicilline-resistant Staphylococcus aureus NRS-119 incubated for 18 to 20 hrs followed by replating on tryptic soy agar plate and further incubated for 18 to 24 hrs by CLSI-based broth microdilution assay; type: functional; outline: as §2
[33] = tested on: Staphylococcus aureus; assay: Bactericidal activity against methicilline-sensitive Staphylococcus aureus NRS-107 incubated for 18 to 20 hrs followed by replating on tryptic soy agar plate and further incubated for 18 to 24 hrs by CLSI-based broth microdilution assay; type: functional; outline: as §2
[34] = tested on: Staphylococcus aureus; assay: Bactericidal activity against methicilline-sensitive Staphylococcus aureus ATCC 6538 incubated for 18 to 20 hrs followed by replating on tryptic soy agar plate and further incubated for 18 to 24 hrs by CLSI-based broth microdilution assay; type: functional; outline: as §2
[35] = tested on: Staphylococcus aureus; assay: Bactericidal activity against Staphylococcus aureus ATCC BAA42 incubated for 18 to 20 hrs followed by replating on tryptic soy agar plate and further incubated for 18 to 24 hrs by CLSI-based broth microdilution assay; type: functional; outline: as §2
[36] = tested on: Staphylococcus aureus; assay: Antibacterial activity against vancomycin-resistant Staphylococcus aureus 12 after 18 to 20 hrs by CLSI-based broth microdilution assay; type: functional; outline: as §1
[37] = tested on: Staphylococcus aureus; assay: Antibacterial activity against vancomycin-resistant Staphylococcus aureus 10 after 18 to 20 hrs by CLSI-based broth microdilution assay; type: functional; outline: as §1
[38] = tested on: Staphylococcus aureus; assay: Antibacterial activity against Staphylococcus aureus ATCC BAA42 after 18 to 20 hrs by CLSI-based broth microdilution assay; type: functional; outline: as §1
[39] = tested on: Staphylococcus aureus; assay: Antibacterial activity against intracellular methicillin resistant Staphylococcus aureus USA400 infected in mouse J774 cells assessed as intracellular bacterial cells at 2 times MIC concentration incubated for 24 hrs followed by re-plating on TSA plate for 18 to 22 hrs by serial dilution method; type: functional, organism-based
Outline: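 J774 murine macrophages in DMEM + 10% FBS, 37 °C, 5% CO2, infected with MRSA USA400 at MOI ~10:1 for 1 h. Washed with gentamicin 100 µg/mL to kill extracellular bacteria. […] Cells lysed with 0.1% Triton-X, serially diluted in PBS, plated on TSA for 18-22 h, CFU counted. One-way ANOVA with Dunnett's test.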

[40] = tested on: Staphylococcus aureus; assay: Bactericidal activity against methicillin-resistant Staphylococcus aureus USA400 assessed as reduction in bacterial burden at 5 times MIC after 24 hrs by time kill assay; type: functional, organism-based

GENTAMICIN
MIC [1]: 32 µg/mL
MIC [2]: < 0.5 µg/mL
MIC [3]: < 0.5 µg/mL
MIC [4]: 1 µg/mL
MIC [5]: 4 µg/mL
MIC [6]: 2 µg/mL
MIC [7]: 2 µg/mL
MBC [8]: 32 µg/mL
MBC [9]: < 0.5 µg/mL
MBC [10]: < 0.5 µg/mL
MBC [11]: 1 µg/mL
MBC [12]: 4 µg/mL
MBC [13]: 4 µg/mL
MBC [14]: 2 µg/mL

C/C(=N\NC(=N)N)c1sc(-c2ccc(N3CCC(C)CC3)cc2)nc1C
MIC [15]: 16 µg/mL (≈ 43.2 µM)

CN[C@H](CC(C)C)C(=O)N[C@H]1C(=O)N[C@@H](CC(N)=O)C(=O)N[C@H]2C(=O)N[C@H]3C(=O)N[C@H](C(=O)N[C@H](C(=O)O)c4cc(O)cc(O)c4-c4cc3ccc4O)[C@H](O)c3ccc(c(Cl)c3)Oc3cc2cc(c3O[C@@H]2O[C@H](CO)[C@@H](O)[C@H](O)[C@H]2O[C@H]2C[C@](C)(N)[C@H](O)[C@H](C)O2)Oc2ccc(cc2Cl)[C@H]1O [VANCOMYCIN]
inhibition [16]: inactive
MBC [17]: 1 µg/mL (≈ 0.69 µM)
MBC [18]: 1 µg/mL (≈ 0.69 µM)
MBC [19]: > 64 µg/mL
MBC [20]: 64 µg/mL (≈ 44.2 µM)
MIC [21]: 1 µg/mL (≈ 0.69 µM)
MIC [22]: 0.5 µg/mL (≈ 0.345 µM)
MIC [23]: 0.5 µg/mL (≈ 0.345 µM)
MIC [24]: > 64 µg/mL
MIC [25]: 32 µg/mL (≈ 22.1 µM)
MBC [26]: > 64 µg/mL
MBC [27]: > 64 µg/mL
MBC [28]: 1 µg/mL (≈ 0.69 µM)
MBC [29]: 1 µg/mL (≈ 0.69 µM)
MBC [30]: 1 µg/mL (≈ 0.69 µM)
MBC [31]: 1 µg/mL (≈ 0.69 µM)
MBC [32]: 1 µg/mL (≈ 0.69 µM)
MBC [33]: 1 µg/mL (≈ 0.69 µM)
MBC [34]: 1 µg/mL (≈ 0.69 µM)
MBC [35]: ≤ 0.5 µg/mL
MIC [36]: > 64 µg/mL
MIC [37]: > 64 µg/mL
MIC [38]: ≤ 0.5 µg/mL
inhibition [39]: inactive
inhibition [40]: Active

C/C(=N\NC(=N)N)c1sc(-c2ccc(N3CCCC3)cc2)nc1C
MIC [15]: 16 µg/mL (≈ 46.7 µM)

C/C(=N\NC(=N)N)c1sc(-c2ccc(N3CCN(C)CC3)cc2)nc1C
MIC [15]: 64 µg/mL (≈ 172 µM)

From ChEMBL document CHEMBL4406834, “Phenylthiazoles with nitrogenous side chain: An approach to overcome molecular obesity” (Eur J Med Chem, 2019)
